NTR1 agonist: agonists of human NTR1, primary screen, imaging, U2OS cells, beta-arrestin-GFP, high content; Neurotensin receptor type 1 (Homo sapiens), P30989; NTR1-U2OS beta-arrestin-GFP spot imaging, agonist mode; activation, % at 20 µM; 0.17% of 330,000 active;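 active = activation at or above 40% of the spot to cytoplasm intensity ratio, with at least 20 cells analyzed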;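 also: 0% = DMSO without peptide and 100% = 100 nM NTR1 peptide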
CHO parental Ca: ATP-evoked calcium signal inhibitors, parental CHO, primary screen, counter-screen for OX1R antagonist project, cell-based, fluorescence, Fluo-8 calcium dye. 0.63% of 330,000 active. AID 463079, 2010. parental CHO-K1, ATP-induced calcium, Fluo-8 fluorescence. inhibition, % at 5.6 µM;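 active = inhibition above that plate's mean sample inhibition plus 3 SD, cut at about 26% in these data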;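 also: 0% = ATP-challenged DMSO wells and 100% = DMSO wells without ATP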
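Material – parental CHO cells · Reagent – ATP stimulus · Compound – single nominal dose of 5.6 µM per compound · Detection – Fluo-8 fluorescence · Read-out basis – percent inhibition of calcium signal · Controls – ATP-challenged DMSO wells low, unchallenged DMSO wells high · Repeats – no replicates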
OX1R antag-1: OX1R (HCRTR1) antagonists, primary screen, fluorescence, CHO/OX1R cells, Fluo-8 calcium, orexin A | Orexin/Hypocretin receptor type 1 (Homo sapiens), O43613 | Fluo-8 calcium fluorescence | inhibition, % at 5 µM | 0.43% of 330,000 active;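 active = inhibition above its plate's threshold, mean inhibition of all tested compounds on the plate plus 3 SD, cut at about 37% in these data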;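 also: 0% = orexin A challenge wells and 100% = SB-334867-A antagonist wells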
TAAR1 antagonist: human TAAR1 antagonists, primary screen, Fluo-8 calcium fluorescence, CHO RD-HGA16 cells. Trace amine-associated receptor 1 (Homo sapiens), Q96RJ0. antagonist. inhibition, % at 3 µM. 1.5% of 360,000 active. AID 624466, 2012;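 active = inhibition above a per-plate cutoff, the mean inhibition of test compounds on that plate plus 3 SD, cut at about 49% in these data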;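 also: 0% = DMSO plus EC80 beta-PEA response and 100% = DMSO alone without agonist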
Target sequence (Q96RJ0 whole entry, looked up): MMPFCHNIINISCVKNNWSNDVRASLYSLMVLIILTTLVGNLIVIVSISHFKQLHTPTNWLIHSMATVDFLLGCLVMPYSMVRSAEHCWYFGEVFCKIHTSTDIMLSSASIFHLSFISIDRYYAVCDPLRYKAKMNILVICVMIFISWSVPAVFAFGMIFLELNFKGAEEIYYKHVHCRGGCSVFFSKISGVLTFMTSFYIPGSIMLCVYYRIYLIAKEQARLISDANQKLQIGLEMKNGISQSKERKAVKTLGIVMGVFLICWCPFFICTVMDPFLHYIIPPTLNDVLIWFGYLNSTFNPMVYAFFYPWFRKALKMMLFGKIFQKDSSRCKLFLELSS
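System: RD-HGA16 CHO cells with stable hTAAR1 and Gα16 | Probe or stimulus: EC80 β-phenethylamine stimulus | Dosing: 3 µM, single point | Times: Dye loading 75 min at 37 °C, then 30 min room temperature | Measured by: Fluo-8 calcium-sensitive fluorescence | Read-out basis: % inhibition of agonist calcium response | Replicates: n of 1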
OX1R antag-2: antagonists of human orexin 1 receptor (OX1R). OX1R-expressing cells, FRET antagonist read-out. inhibition, % at 6.6 µM. 1.8% of 330,000 active. AID 485270, 2010; in the data active = inhibition mostly above about 38%, no sharp cut-off; inactive = mostly below about 40%;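 also: 0% = agonist challenge alone and 100% = reference antagonist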
TAAR1 agonist: human TAAR1 agonists, primary screen, Fluo-8 calcium fluorescence, CHO RD-HGA16 cells; Trace amine-associated receptor 1 (Homo sapiens), Q96RJ0; 0.99% of 360,000 active; AID 624467, 2012; vehicle wells 0%, saturating PEA agonist 100%; activation, % at 3 µM;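 active = activation above the mean activation of all test compounds in the run plus 3 SD, cut at about 38% in these data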
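Assay system: CHO-derived RD-HGA16 cells with stable Gα16 and human TAAR1; timing: 17-24 h seeding, 75 min 37 °C dye, 30 min RT; read-out: % activation from peak over basal fluorescence ratio, DMSO-to-PEA scaled; measured by: kinetic Fluo-8 calcium fluorescence; benchmarks: low control DMSO, high control PEA (EC100); doses: 3 µM single concentration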
TAAR1 ag confirm: human TAAR1 agonists, retest of hits, confirmation, Fluo-8 calcium fluorescence, CHO RD-HGA16 cells; shares compounds with TAAR1 agonist; scaled: DMSO 0%, maximal phenethylamine 100%; activation, % at 3 µM; 82% of 2,400 active;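 active = activation above a cutoff set at the run's mean compound activation plus 3 SD, cut at about 39% in these data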
Ga16 nonsel ag: nonselective calcium mobilization agonists, CHO-Ga16 cells, counter-screen for hTAAR1 agonist project, cell-based, fluorescence, CHO-Ga16 parental line | shares compounds with TAAR1 agonist | Fluo-8 calcium fluorescence; normalized to maximal ATP response, DMSO zero | activation, % at 3 µM | 50% of 2,400 active | AID 651787, 2012;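 active = activation above the run cutoff, the mean activation over all tested wells plus 3 SD, cut at about 12% in these data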;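 also: 0% = DMSO wells and 100% = maximal ATP response on the peak over basal ratio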
TAAR1 desensitize: TAAR1 desensitization by agonist hits, confirmation, counter-screen for TAAR1 agonist project, cell-based, fluorescence, tachyphylaxis; CHO RD-HGA16 hTAAR1, Fluo-8 calcium, beta-PEA response inhibition; shares compounds with TAAR1 agonist; inhibition, % at 3 µM; 46% of 2,400 active;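 active = inhibition above the run cutoff, the mean inhibition of all test compounds plus 3 SD, cut at about 49% in these data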;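 also: beta-PEA stimulus applied at its EC80; loss of beta-PEA calcium signal after compound pretreatment read as receptor desensitization; 0% = DMSO with beta-PEA at EC80 and 100% = DMSO alone without agonist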
Ga16 antag count: inhibition of ATP-evoked calcium response in CHO-Ga16 cells, counter-screen for TAAR1 agonist project, cell-based, fluorescence; shares compounds with TAAR1 agonist; CHO-Ga16 ATP-induced calcium, Fluo-8 fluorescence; inhibition, % at 3 µM; 39% of 2,400 active;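 active = inhibition above the plate's mean compound inhibition plus 3 SD, computed per plate, cut at about 22% in these data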;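 also: 0% = EC80 ATP with DMSO and 100% = DMSO wells without ATP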
Active calls of the source: *; / = no result given. An excerpt weighted towards active compounds, which were near 4% of everything screened.

SMILES	NTR1 agonist	CHO parental Ca	OX1R antag-1	TAAR1 antagonist	OX1R antag-2	TAAR1 agonist	TAAR1 ag confirm	Ga16 nonsel ag	TAAR1 desensitize	Ga16 antag count
O=[N+]([O-])C1=CC=C2C(=NC3(CCCCC3)N2O)C1=NCCc1ccccc1	4	/	/	14	/	44*	79*	1	50*	4
O=C(CC1CCCC1)N[C@H](C(=O)N1CCC[C@H]1C(=O)NC1CCCC1)C1CCCCC1	/	/	/	-29	/	-1	/	/	/	/
CCCCOc1ccc(N2C(=O)CC(N(CCc3ccccc3)C(=O)/C=C/C(=O)O)C2=O)cc1 (stereo unspecified)	-2	-11	-21	1	8	67*	78*	2	31	0
CC(C)(C)c1ccc(C(=O)N2CCC(NC(=O)c3ccccc3)CC2)cc1	0	-9	-24	-3	-1	0	/	/	/	/
Clc1ccc(-c2nc3ccncc3[nH]2)cc1	3	-1	-19	19	0	49*	72*	-1	40	8
CC(C)C[C@H]1COc2cccc(N3CCCC3)c2S(=O)(=O)N1	/	/	/	-21	/	-1	/	/	/	/
N=C(N)SCc1ccc(Cl)cc1Cl	2	-4	7	32	3	58*	87*	19*	60*	15
O=C1NC(CCc2ccccc2)C(=O)N1CCOc1cccc(Br)c1 (stereo unspecified)	1	-22	-19	-14	16	59*	8	3	2	17
COc1ccc(S(=O)(=O)N(C)C)cc1NC(=O)C1CCN(c2ncnc3sc(C)c(C)c23)CC1	/	/	/	22	/	11	/	/	/	/
O=C1C(Cl)=C(NC(=O)c2ccccc2)C(=O)C(Cl)=C1NC(=O)c1ccccc1	18	5	12	69*	48*	53*	36	21*	55*	49*
CC1(c2ccccc2)NC(=O)N(CC(=O)NCCN2C(=O)S/C(=C\c3cccnc3)C2=O)C1=O (stereo unspecified)	/	/	/	-6	/	11	/	/	/	/
Cc1nc2c(c(=O)c3ccccc3n2C)c(=O)n1C1CCCCCC1	3	-30	-13	-38	9	50*	56*	51*	7	1
Cc1ccc(Nc2nc3nonc3[nH]c2=O)cc1Cl	6	28	20	-6	43	5	/	/	/	/
COC(=O)[C@]12C[C@H](CC(=O)NCCCN3CCCC3=O)C(=O)N(Cc3ccccc3)C1=C[C@H](C1CCCC1)O[C@@H]2C	/	/	/	1	/	0	/	/	/	/
OC(c1ccccc1)(c1ccccc1)C1CCN(CCCOc2cccc(F)c2)CC1	/	/	/	40	/	45*	16	10	14	16
C[C@@H]1CN([C@@H](C)CO)S(=O)(=O)c2ccc(Br)cc2O[C@@H]1CN(C)S(=O)(=O)c1ccc(F)cc1	/	/	/	2	/	15	/	/	/	/
O=C(COc1ccccc1)NC(=S)Nc1cccc2cc(O)ccc12	11	-2	-14	45	-9	72*	67*	24*	49*	29*
